Results of several laboratories.
Protocols differ between the studies behind these lines.
Target: Activated CDC42 kinase 1 (TNK2, Homo sapiens, UniProt Q07912)

With `CC(=O)N1CCC(c2ccc(C(=O)NC(=N)N)cc2C(F)(F)F)CC1` the remaining binding was 100% (cell-free assay; competition with immobilised ligand; 1 µM).
`Cc1ccc(NC(=O)c2ccc(C)c(C(F)(F)F)c2)cc1C#Cc1nn(C2CCC(O)CC2)c2ncnc(N)c12` (stereo not drawn) gave a remaining signal of 4% (cell-free assay; 10 µM).
For `CCCOc1ccc([C@H]2[C@H](C(=O)O)[C@@H](c3ccc4c(c3)OCO4)CN2CC(=O)Nc2c(CC)cccc2CC)cc1`, the remaining binding was 100% (cell-free assay; competition with immobilised ligand; 1 µM).
For `O=C(Nc1cnn(-c2csc(C(=O)NC3COC3)c2)c1)Nc1ccccc1Cl`, the remaining activity was 85.6% (enzyme activity; inhibitor; 5 µM).
With `CN(C)CC#Cc1ccc(OCCCc2sc(N3CCc4cccc(C(=O)Nc5nc6ccccc6s5)c4C3)nc2C(=O)O)c(F)c1` the remaining binding was 100% (cell-free assay; competition with immobilised ligand; 1 µM).
The inhibition of `CC/C(=N\NC(=O)NCc1cccc(O)c1)c1ccc(O)c(C)c1O` is reported as -0.3% (enzyme activity; inhibitor; 0.1 µM).
`COc1ccc2cc(OCC3(C(=O)O)CN(C(=O)c4ccc(F)cc4)C3)ccc2c1` gave a remaining binding of 100% (cell-free assay; competition with immobilised ligand; 1 µM).
The remaining signal of `N#CCCc1ccc2c(c1)-c1[nH]c3ccc([N+](=O)[O-])cc3c1CC(=O)N2` is reported as 75.4% (cell-free assay; 0.5 µM).
`CC(C)(C)c1nc(-c2cccc(NS(=O)(=O)c3c(F)cccc3F)c2F)c(-c2ccnc(N)n2)s1` has a remaining activity of 29% (enzyme activity; inhibitor; radiometric; 1 µM).
The inhibition of `CCCCNc1ncc2c(-c3ccc(F)cc3)nn(C[C@H]3CC[C@H](N)CC3)c2n1` is reported as 71.4% (target engagement in cells; inhibitor; chemoproteomics; 20 mM).
With `O=S1(=O)N=C(NCc2ccc(OC(F)(F)F)cc2)Nc2cc(Cl)ccc21` the inhibition was > 90% (binding; competition with immobilised ligand; 10 µM).
`CCN(CC)c1ccc(C2=NNC(=O)CC2C)cc1[N+](=O)[O-]` (stereo not drawn) has a remaining activity of 94% (enzyme activity; inhibitor; 10 µM).
`CNC(=O)c1ccccc1Nc1cc(Nc2ccc(N3CCOCC3)cc2OC)ncc1C(F)(F)F` has an inhibition of > 50% (enzyme activity; inhibitor; 1 µM).
`O=C1Nc2ccc(Cl)cc2C1=Cc1cc(Cl)c(O)c(Cl)c1` has a remaining signal of 32.4% (cell-free assay; 0.5 µM).
`CC(C)(O)[C@H]1CC[C@H](Nc2ccc3ncc(-c4cccc(C(F)(F)F)c4)n3n2)CC1` has a remaining activity of 5.31% (enzyme activity; inhibitor; 1 µM).
`CO[C@@H](C)c1c(Nc2ccc([C@H](N(C)C(=O)C3CCS(=O)(=O)CC3)C(F)(F)F)cc2)cnc2cc(Cl)nn12` has a remaining binding of 100% (cell-free assay; competition with immobilised ligand; 1 µM).
With `COc1cc2nccc(Oc3ccc(NC(=O)c4c5n(n(-c6ccc(F)cc6)c4=O)CCCC5)cc3)c2cc1OC` the inhibition was 6% (enzyme activity; inhibitor; 0.1 µM).
With `CCCOc1ccc(OC)c(F)c1C(=O)c1ccc(C(=O)N[C@@H]2CNC[C@H]2NC(=O)c2ccc3[nH]ncc3c2)cc1` the remaining activity was 92% (enzyme activity; inhibitor; 10 µM).
